In ChEMBL document CHEMBL3351998, “Discovery of potent and specific dihydroisoxazole inhibitors of human transglutaminase 2” (J Med Chem, 2014):
Activity calls are given as the source filed them. The calls are words filed in the database; no cut-off is given here.

Assays:
[1] = target: T1, Protein-glutamine gamma-glutamyltransferase K (Homo sapiens) (UniProt P22735); experiment: Inhibition of human transglutaminase 1 using ((benzyloxy)carbonyl)-L-glutaminyl-L-serine peptide substrate assessed as Kinh/Ki ratio by GDH coupled assay
T1 sequence (whole entry): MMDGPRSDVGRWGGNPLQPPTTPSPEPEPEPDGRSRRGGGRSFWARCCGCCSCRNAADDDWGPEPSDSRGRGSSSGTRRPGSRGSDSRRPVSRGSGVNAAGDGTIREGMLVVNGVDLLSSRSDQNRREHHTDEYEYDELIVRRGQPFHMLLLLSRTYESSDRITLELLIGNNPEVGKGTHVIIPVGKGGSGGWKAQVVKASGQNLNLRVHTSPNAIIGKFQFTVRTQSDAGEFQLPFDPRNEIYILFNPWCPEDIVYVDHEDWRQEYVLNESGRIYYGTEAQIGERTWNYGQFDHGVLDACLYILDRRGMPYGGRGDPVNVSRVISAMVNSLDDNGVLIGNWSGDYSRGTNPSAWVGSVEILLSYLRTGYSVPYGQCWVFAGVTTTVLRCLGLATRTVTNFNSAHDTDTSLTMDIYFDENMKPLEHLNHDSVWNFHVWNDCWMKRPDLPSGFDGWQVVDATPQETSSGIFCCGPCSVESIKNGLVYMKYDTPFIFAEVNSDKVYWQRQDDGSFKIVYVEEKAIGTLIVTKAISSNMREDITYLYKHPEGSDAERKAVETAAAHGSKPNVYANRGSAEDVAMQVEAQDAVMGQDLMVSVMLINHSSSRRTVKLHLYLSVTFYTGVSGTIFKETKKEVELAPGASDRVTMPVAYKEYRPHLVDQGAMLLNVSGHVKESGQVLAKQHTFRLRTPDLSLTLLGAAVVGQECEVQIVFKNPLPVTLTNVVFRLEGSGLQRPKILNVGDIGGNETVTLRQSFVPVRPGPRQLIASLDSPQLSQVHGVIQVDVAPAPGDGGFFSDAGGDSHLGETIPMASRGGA
Method in brief: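 Recombinant His-tagged human TG1 from E. coli Rosetta 2 pLysS, final ~0.37 μM, in 200 mM MOPS pH 7.2, 5 mM CaCl2, 10 mM α-ketoglutarate, 300 μM NADH, 36 U/mL GDH. Z-Gln-Ser at 20/40 mM. Inhibitors typically at 100/33.3/11.1/3.7 μM (1% DMSO), added after ≥5 min enzyme pre-equilibration. NADH loss read at 340 nm; progress curves fitted to exponential decay, kinh/Ki from irreversible model.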

[2] = target: T2, Protein-glutamine gamma-glutamyltransferase (Homo sapiens) (UniProt P21980); experiment: Inhibition of human transglutaminase 2 using ((benzyloxy)carbony l)-L-glutaminylglycine peptide substrate assessed as Kinh/Ki ratio by GDH coupled assay
T2 sequence (whole entry): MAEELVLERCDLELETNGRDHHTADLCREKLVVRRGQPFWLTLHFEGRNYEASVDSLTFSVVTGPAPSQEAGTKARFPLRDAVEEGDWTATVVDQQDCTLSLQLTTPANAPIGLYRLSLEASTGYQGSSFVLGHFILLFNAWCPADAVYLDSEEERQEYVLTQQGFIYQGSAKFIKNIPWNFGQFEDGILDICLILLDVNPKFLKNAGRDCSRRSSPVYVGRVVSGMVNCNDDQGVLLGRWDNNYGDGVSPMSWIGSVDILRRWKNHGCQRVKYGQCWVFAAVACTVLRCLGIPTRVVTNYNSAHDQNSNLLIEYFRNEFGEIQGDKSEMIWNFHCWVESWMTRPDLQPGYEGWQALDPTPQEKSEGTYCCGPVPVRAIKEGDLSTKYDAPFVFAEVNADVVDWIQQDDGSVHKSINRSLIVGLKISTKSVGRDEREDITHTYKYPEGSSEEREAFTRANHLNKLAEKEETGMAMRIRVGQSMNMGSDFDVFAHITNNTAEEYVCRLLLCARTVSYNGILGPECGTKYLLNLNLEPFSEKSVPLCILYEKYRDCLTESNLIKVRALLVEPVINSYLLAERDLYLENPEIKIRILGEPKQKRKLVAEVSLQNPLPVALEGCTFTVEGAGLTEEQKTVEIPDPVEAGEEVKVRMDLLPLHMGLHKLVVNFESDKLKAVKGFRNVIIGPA
Method in brief: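 Human TG2 (V224G variant) or codon-optimized murine TG2, E. coli-expressed, final ~0.34 and 0.22 μM respectively. Buffer: 200 mM MOPS pH 7.2, 5 mM CaCl2, 10 mM α-ketoglutarate, 300 μM NADH, 36 U/mL bovine GDH. Z-Gln-Gly at 10/20 mM. Inhibitors typically at 100/33.3/11.1/3.7 μM, 1% DMSO, added after ≥5 min pre-equilibration. A340 progress curves fitted to exponential decay; kinh/Ki from irreversible inhibition model.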

Compound	Ratio [1]	Ratio [2]
O=C(NC[C@@H]1CC(Br)=NO1)[C@@H]1C[C@@H](c2ccccc2O)CN1C(=O)OCc1cnc2ccccc2c1	29.5	33.8
Cn1c(COC(=O)N2CCC[C@H]2C(=O)NC[C@@H]2CC(Br)=NO2)nc2ccccc21	0.85	inactive
O=C(NC[C@@H]1CC(Br)=NO1)[C@@H]1C[C@@H](Cc2ccccc2)CN1C(=O)OCc1cnc2ccccc2c1	23.1	10.2
O=C(N[C@@H]1C[C@@H](C(=O)NC[C@@H]2CC(Br)=NO2)N(C(=O)OCc2cnc3ccccc3c2)C1)c1ccccc1O	37.1	37.1
O=C(NC[C@@H]1CC(Br)=NO1)[C@@H]1C[C@H](c2ccccc2)CN1C(=O)OCc1cnc2ccccc2c1	17.2	17.7
O=C(C[C@@H]1CCCN1C(=O)OCc1cnc2ccccc2c1)NC[C@@H]1CC(Br)=NO1	1.3	1.3
O=C(NC[C@@H]1CC(Br)=NO1)[C@@H]1CCCN1C(=O)OCc1ccncc1	10.8	2.6
O=C(NC[C@@H]1CC(Br)=NO1)[C@@H]1CCCN1C(=O)OCc1cccnc1	4.3	4.6
O=C(N[C@@H]1C[C@@H](C(=O)NC[C@@H]2CC(Br)=NO2)N(C(=O)OCc2cnc3ccccc3c2)C1)c1ccccc1	24.6	25.8
COc1cccc(COC(=O)N2CCC[C@H]2C(=O)NC[C@@H]2CC(Br)=NO2)c1OC	1.7	inactive
CO[C@@H]1C[C@@H](C(=O)NC[C@@H]2CC(Br)=NO2)N(C(=O)OCc2cnc3ccccc3c2)C1	7.7	10.4
O=C(NC[C@@H]1CC(Br)=NO1)[C@@H]1C=C(c2ccccc2)CN1C(=O)OCc1cnc2ccccc2c1	18.9	11.1
C[C@@]1(C(=O)NC[C@@H]2CC(Br)=NO2)CCCN1C(=O)OCc1cnc2ccccc2c1	2.4	2
O=C(NC[C@@H]1CC(Br)=NO1)[C@@H]1C[C@@H](NC(=O)C2(C(=O)O)CCC2)CN1C(=O)OCc1cnc2ccccc2c1	11.6	14.8
C#CCOC(=O)N1CCC[C@H]1C(=O)NC[C@@H]1CC(Br)=NO1	0.7	2.4
O=C(NC[C@@H]1CC(Br)=NO1)[C@@H]1CCN1C(=O)OCc1cnc2ccccc2c1	13.6	14.4
C#Cc1ccc(COC(=O)N2CCC[C@H]2C(=O)NC[C@@H]2CC(Br)=NO2)cc1	7.6	6.4
O=C(NC[C@@H]1CC(Br)=NO1)[C@@H]1CCCN1C(=O)OCc1cnc2ccccc2n1	15.4	1.6
O=C(NC[C@@H]1CC(Br)=NO1)[C@@H]1CCN(C(=O)OCc2cnc3ccccc3c2)C1	25.8	8.8
O=C(NC[C@@H]1CC(Br)=NO1)[C@@H]1C[C@@H](c2cccc(O)c2)CN1C(=O)OCc1cnc2ccccc2c1	38.7	52.2

Compound	Ratio [1]	Ratio [2]
O=C(NC[C@@H]1CC(Br)=NO1)[C@@H]1C[C@@H](c2cccc(Cl)c2)CN1C(=O)OCc1cnc2ccccc2c1	41.7	25.3
O=C(NC[C@@H]1CC(Br)=NO1)[C@@H]1CCCN1C(=O)OCc1cccc(OCc2ccccc2)c1	3.9	4.8
N[C@@H]1C[C@@H](C(=O)NC[C@@H]2CC(Br)=NO2)N(C(=O)OCc2cnc3ccccc3c2)C1	3.1	2.6
O=C(NC[C@@H]1CC(Br)=NO1)[C@@H]1C[C@@H](c2ccc(Cl)cc2)CN1C(=O)OCc1cnc2ccccc2c1	15.4	12
C#CCO[C@@H]1C[C@@H](C(=O)NC[C@@H]2CC(Br)=NO2)N(C(=O)OCc2cnc3ccccc3c2)C1	7.1	10.1
O=C(N[C@@H]1C[C@@H](C(=O)NC[C@@H]2CC(Br)=NO2)N(C(=O)OCc2cnc3ccccc3c2)C1)c1cnccn1	12	15.7
C[C@H](OC(=O)N1CCC[C@H]1C(=O)NC[C@@H]1CC(Br)=NO1)c1ccc2ccccc2c1	11.5	9
O=C(NC[C@@H]1CC(Br)=NO1)[C@@H]1CCCCN1C(=O)OCc1cnc2ccccc2c1	22.2	12
O=C(NC[C@@H]1CC(Br)=NO1)[C@@H]1CCCN1C(=O)OCc1ccnc2ccccc12	12	2
CC(C)(C)OC(=O)N1CCC[C@H]1C(=O)NC[C@@H]1CC(Br)=NO1	2.3	2.5
O=C(N[C@@H]1C[C@@H](C(=O)NC[C@@H]2CC(Br)=NO2)N(C(=O)OCc2cnc3ccccc3c2)C1)c1cccc(O)c1	18.1	36.2
O=C(NC[C@@H]1CC(Br)=NO1)[C@@H]1C[C@@H](F)CN1C(=O)OCc1cnc2ccccc2c1	6.7	7.3
C[C@H](OC(=O)N1CCC[C@@H]1C(=O)NC[C@@H]1CC(Br)=NO1)c1cnc2ccccc2c1	8.7	3.7
O=C(NC[C@@H]1CC(Br)=NO1)[C@@H]1CCCN1C(=O)OCc1ccccn1	1.6	1.2
O=C(NC[C@@H]1CC(Br)=NO1)[C@@H]1CCCN1C(=O)OCc1ccccc1	4.5	4.1
O=C(NC[C@@H]1CC(Br)=NO1)[C@@H]1C[C@@H](c2c[nH]c3ccc(F)cc23)CN1C(=O)OCc1cnc2ccccc2c1	48	18.4
O=C(NC[C@@H]1CC(Br)=NO1)[C@@H]1CCCN1C(=O)OCc1nc2ccccc2[nH]1	inactive	inactive
O=C(NC[C@@H]1CC(Br)=NO1)[C@@H]1CCCN1C(=O)OCc1cccc(F)c1	5.6	3.9
C[C@H](OC(=O)N1CCC[C@@H]1C(=O)NC[C@@H]1CC(Br)=NO1)c1ccc2ccccc2c1	5.1	2.9
